ChEMBL document CHEMBL3046238, “Synthesis and biological activity evaluation of 1,2,3-thiadiazole derivatives as potential elicitors with highly systemic acquired resistance” (2009)
Calls of active or inactive are those of the source. The calls are words filed in the database; no cut-off is given here.

What was measured:
Format in all cases: functional
Cytospora mali = assay: Antifungal activity against Valsa mali assessed as growth inhibition at 50 ug/mL measured after 2 days post dose; conditions: 48 h, read-out: GI
Alternaria mali = assay: Antifungal activity against Alternaria mali assessed as growth inhibition at 50 ug/mL measured after 2 days post dose; conditions: for inhibition of growth at 50 µg/mL: 48 h, read-out: GI
Sclerotinia sclerotiorum = assay: Antifungal activity against Sclerotinia sclerotiorum assessed as growth inhibition at 50 ug/mL measured after 2 days post dose; conditions: 48 h, read-out: GI
Botrytis cinerea = assay: Antifungal activity against Botryotinia fuckeliana assessed as growth inhibition at 50 ug/mL measured after 2 days post dose; conditions: for inhibition of growth at 50 µg/mL: 48 h, read-out: GI
Puccinia triticina = assay: Antifungal activity against Puccinia triticina inoculated on 500 ug/mL compound pre-treated wheat plants with 3 to 5 leaves assessed as growth inhibition
In short: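 Healthy wheat plants at the 3-5 leaf stage were sprayed with compound (500 μg/mL) and then inoculated with spores. Inhibition percentage was calculated against the corresponding spore stack.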

Alternaria solani = assay: Antifungal activity against Alternaria solani assessed as growth inhibition at 50 ug/mL measured after 2 days post dose; conditions: 48 h, read-out: GI
[1] = test system: Fusarium oxysporum f. sp. vasinfectum; assay: Antifungal activity against Fusarium oxysporum f. sp. vasinfectum assessed as growth inhibition at 50 ug/mL measured after 2 days post dose; conditions: for inhibition of growth at 50 µg/mL: 48 h, read-out: GI
Alternaria kikuchiana = assay: Antifungal activity against Alternaria kikuchiana assessed as growth inhibition at 50 ug/mL measured after 2 days post dose; conditions: for inhibition of growth at 50 µg/mL: 48 h, read-out: GI
[2] = test system: Colletotrichum gloeosporioides; assay: Antifungal activity against Glomerella cingulata assessed as growth inhibition at 50 ug/mL measured after 2 days post dose; conditions: for inhibition of growth at 50 µg/mL: 48 h, read-out: GI
Colletotrichum lagenaria = assay: Antifungal activity against Colletotrichum lagenaria assessed as growth inhibition at 50 ug/mL measured after 2 days post dose; conditions: 48 h, read-out: GI
Ustilaginoidea virens = assay: Antifungal activity against Villosiclava virens assessed as growth inhibition at 50 ug/mL measured after 2 days post dose; conditions: for inhibition of growth at 50 µg/mL: 48 h, read-out: GI
Fusarium graminearum = assay: Antifungal activity against Fusarium graminearum assessed as growth inhibition at 50 ug/mL measured after 2 days post dose; conditions: 48 h, read-out: GI
In short: (§1)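 Compound stock at 500 μg/mL in DMF, diluted with sterile water in the dish and mixed into potato dextrose agar before setting. A 4 mm diameter fungal plug is placed on the plate and cultured at 24-26 °C. Colony diameter is measured after 2 days.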

Phomopsis asparagi = assay: Antifungal activity against Phomopsis asparagi assessed as growth inhibition at 50 ug/mL measured after 2 days post dose; conditions: for inhibition of growth at 50 µg/mL: 48 h, read-out: GI
Mycosphaerella arachidis = assay: Antifungal activity against Mycosphaerella arachidis assessed as growth inhibition at 50 ug/mL measured after 2 days post dose; conditions: 48 h, read-out: GI
Fusarium oxysporum = assay: Antifungal activity against Fusarium oxysporum assessed as growth inhibition at 50 ug/mL measured after 2 days post dose; conditions: for inhibition of growth at 50 µg/mL: 48 h, read-out: GI
Fusarium fujikuroi = assay: Antifungal activity against Fusarium fujikuroi assessed as growth inhibition at 50 ug/mL measured after 2 days post dose; conditions: 48 h, read-out: GI
Tobacco mosaic virus = assay: Induction of systemic acquired resistance against Tobacco mosaic virus (TMV) in tobacco plants exposed to 500 ug/mL compound through leaf spray followed by 7 days culture under green house conditions assessed as inhibition of viral growth in leaves infected with Tobacco mosaic virus (TMV) measured 72 hr post viral infection by half-leaf juice rubbing method; parameters: scale not given: the % may be the effect or the level left
In short: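 Tobacco plants received compound by leaf spray or by soil irrigation, with double-distilled water as CK. Newly grown leaves were then rub-inoculated with TMV (5.88×10-2 μg/mL), and plants were kept at 25 °C for 72 h. Lesions on inoculated leaves were counted. Inhibition = (CK−A)/CK×100 from mean lesion numbers versus control.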

Ceratobasidium cereale = assay: Antifungal activity against Ceratobasidium cereale assessed as growth inhibition at 50 ug/mL measured after 2 days post dose; conditions: 48 h, read-out: GI
[3] = test system: Botryosphaeria berengeriana; assay: Antifungal activity against Botryosphaeria berengeriana assessed as growth inhibition at 50 ug/mL measured after 2 days post dose; conditions: 48 h, read-out: GI
Phytophthora infestans = assay: Antifungal activity against Phytophthora infestans assessed as growth inhibition at 50 ug/mL measured after 2 days post dose; in short: as §1
Rhizoctonia solani = assay: Antifungal activity against Rhizoctonia solani assessed as growth inhibition at 50 ug/mL measured after 2 days post dose; conditions: 48 h, read-out: GI

Row | SMILES | inhibition of growth at 50 µg/mL (Cytospora mali) | inhibition of growth at 50 µg/mL (Alternaria mali) | inhibition of growth at 50 µg/mL (Sclerotinia sclerotiorum) | growth inhibition (GI) (Botrytis cinerea) | growth inhibition (GI) (Puccinia triticina) | inhibition of growth at 50 µg/mL (Alternaria solani) | inhibition of growth at 50 µg/mL [1] | growth inhibition (GI) (Alternaria kikuchiana) | inhibition of growth at 50 µg/mL [2] | inhibition of growth at 50 µg/mL (Colletotrichum lagenaria) | growth inhibition (GI) (Ustilaginoidea virens) | inhibition of growth at 50 µg/mL (Fusarium graminearum) | growth inhibition (GI) (Phomopsis asparagi) | inhibition of growth at 50 µg/mL (Mycosphaerella arachidis) | inhibition of growth at 50 µg/mL (Fusarium oxysporum) | inhibition of growth at 50 µg/mL (Fusarium fujikuroi) | Activity (Tobacco mosaic virus) | inhibition of growth at 50 µg/mL (Botrytis cinerea) | inhibition of growth at 50 µg/mL (Alternaria kikuchiana) | inhibition of growth at 50 µg/mL (Ustilaginoidea virens) | also measured
1 | COc1ccc(-c2csc(NC(=O)c3snnc3C)n2)cc1 | 8.7% | 15.5% | 5.6% | inactive | 45% | 4% | 0% | inactive | 4% | 5.9% | inactive | 25% | inactive | 14.3% | 3.3% | 10.5% | 35% |  |  |  | 
2 | Cc1nnsc1C(=O)Nc1nc(-c2ccc(Cl)cc2)cs1 | 88.9% | 15% | 61.5% |  | 0% | 0% | 40% |  | 68.4% | 13.3% |  | 18.8% |  | 29.4% | 46.7% | 64.3% | 40% | 12% | 0% | 11.1% | inhibition of growth at 50 µg/mL (Phomopsis asparagi): 37.5%
3 | CCCc1sc(NC(=O)c2snnc2C)nc1-c1ccc(Cl)cc1Cl | 4.3% | 6.9% | 22.2% | inactive | 30% | 4% | 3.6% | inactive | 12% | 11.8% | inactive | 25% | inactive | 35.7% | 10% | 21.1% | 20% |  |  |  | 
4 | CCc1cnc(NC(=O)c2snnc2C)s1 | 61.1% | 25% | 3.3% |  |  | 21% | 5% |  | 36.8% | 26.7% |  | 50% |  | 35.7% | 53.3% | 0% | 30% | 0% | 43.8% | 50% | inhibition of growth at 50 µg/mL (Phomopsis asparagi): 31.3%
5 | CCCCCCc1cnc(NC(=O)c2snnc2C)s1 | 31% |  | 71.4% |  |  | 21% |  |  |  | 26.7% | inactive | 0% | inactive | 29.4% |  | 64.3% | 0% | 25% | 0% |  | growth inhibition (GI) (Alternaria mali): inactive; growth inhibition (GI) [1]: inactive; growth inhibition (GI) [2]: inactive; growth inhibition (GI) (Fusarium oxysporum): inactive
6 | Cc1nnsc1-c1nnc(-c2snnc2C)o1 | 0% | 0% | 32.1% |  | 28% | 44.7% | 0% |  | 13.8% |  |  | 31.6% |  | 13.6% | 31.3% | 21.1% | 0% | 0% |  | 0% | inhibition of growth at 50 µg/mL (Ceratobasidium cereale): 0%; inhibition of growth at 50 µg/mL [3]: 38.1%; growth inhibition (GI) (Phytophthora infestans): inactive; inhibition of growth at 50 µg/mL (Rhizoctonia solani): 0%
